Source: PubChem BioAssay (several laboratories)
C1s inh – complement C1s protease inhibitors, primary screen, biochemical, 10-compound mixtures; Complement C1s subcomponent (Homo sapiens), P09871; purified C1s, fluorogenic AMC substrate, pooled mixtures; mean inhibition % of two 10-compound mixtures (hits give high values), % at 5 µM (by protocol); actives 0.16% (n = 62,000); AID 538, 2006;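 active = inhibition above 20% in each of the two 10-compound mixture wells holding the compound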;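 note: 0% = enzyme wells lacking compound mixture and 100% = no-enzyme blank wells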
CatG inh – human cathepsin G inhibitors, primary screen, biochemical, pooled compound mixtures, AMC fluorescence; AID 581, 2007; P08311; inhibition, % at 5 µM (by protocol); actives 0.2% (n = 62,000); purified enzyme, AMC-tetrapeptide fluorescence;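 active = inhibition above 20% in each of the two mixture wells holding the compound; inactive = inhibition of 20% or less in either well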;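 note: 0% = enzyme control without mixture and 100% = blank lacking enzyme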
FXIa mix inh – FXIa protease inhibitors in compound pools, primary screen, biochemical, 10-compound mixtures | inhibition, % at 5 µM | purified FXIa, fluorogenic substrate, pooled mixtures | AID 680, 2007 | actives 0.19% (n = 62,000) | Coagulation factor XI (Homo sapiens), P03951;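 note: each value is inhibition by a whole ten-compound pool holding the compound; 0% = enzyme with no mixture and 100% = wells lacking enzyme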
AP complement – alternative complement pathway inhibitors, primary screen, biochemical, ELISA, human serum, orthogonally pooled compounds | AID 1235, 2008 | LPS-coated ELISA, C3 deposition; tested in compound mixtures | inhibition, % at 5 µM | actives 0.08% (n = 62,000);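 active = inhibition above 30% in each of the two pooled mixtures holding the compound, so the lower value exceeds 30%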;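 note: 0% = serum in Mg-EGTA without compound and 100% = EDTA serum blank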
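Test system – human serum alternative complement pathway, C3 deposition on LPS-coated wells · Buffer or medium – diluted human serum in Mg2+-EGTA GVB++ · Compound dosing – 5 µM each compound, pools of ten, 50 µM per pool · Schedule – 1 h serum-compound exposure at 37 °C · Measured by – Anti-C3 ELISA, OD 450 nm · Read-out basis – percent inhibition of C3 deposition onto LPS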
FXIIa mix inh – human factor XIIa inhibitors, primary screen, biochemical, pooled compound mixtures, fluorogenic substrate | Coagulation factor XII (Homo sapiens), P00748 | inhibition, % at 5 µM | purified FXIIa | actives 0.2% (n = 62,000);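 note: 0% = enzyme without compound and 100% = no enzyme blank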
MMP-13 inhibitor – human MMP13 inhibitors, primary screen, biochemical, FRET peptide cleavage. MMP-13 fTHP FRET cleavage, Mca fluorescence. actives 0.07% (n = 65,000). inhibition, % at 4 µM. AID 570, 2006. Collagenase 3 (Homo sapiens), P45452;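 active = inhibition above the mean of compound-free control plate wells plus 3 SD, cut at about 14% in these data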;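 note: 0% = DMSO wells and 100% = wells with reference MMP-13 inhibitor after basal subtraction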
Numbers without * were called inactive; . = no result given. Only some compounds are listed: those with a hit (about 0.58% of all), similar ones and a draw of the others. Cut-off read from the data, not from the text of the source, unless noted: active = inhibition above about 20% (passing the limit was not always enough); inactive = the rest.

SMILES	C1s inh	CatG inh	FXIa mix inh	AP complement	FXIIa mix inh	MMP-13 inhibitor
COc1ccc(OC)c(N2C(=O)NC(=O)C(CCc3ccncc3)(CCc3ccncc3)C2=O)c1	-9.1	3.6	3.3	13.2	12.9	-0.5
O=C1NC(=O)C(CCc2ccncc2)(c2ccccc2)C(=O)N1	-3.6	-2.2	6.8	-2.1	-15.8	37.0*
CC1(C)C(c2ccccc2)=NC(c2cccnc2)N1O (centres undefined)	62.0*	7.5	8.6	13.9	5.0	.
CCOC(=O)c1cc2c(cn1)[nH]c1ccccc12	11.1	12.2	1.7	13.5	3.5	-77.0
